Assay outcomes: PubChem BioAssay, several laboratories
The list is not random: actives were taken first. Their share in the collection is about 2.2%.
ABHD5 PLIN5 PPI: blocks binding of human ABHD5 to perilipin-5. Split G. princeps luciferase complementation, luminescence, 4 h. Q00G26+Q8WTS1. inhibition, % at 4 µM. 360,000 compounds, 0.78% hits. AID 602281;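 active means inhibition above the mean inhibition across every tested compound plus 3 SD, cut at about 22% in these data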;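 further: 0% = DMSO only wells and the 100% control is not disclosed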
Granule exo inh: lytic granule exocytosis inhibition. inhibition, % at 10 µM. 360,000 compounds, 0.66% hits. TALL-104 LAMP-1 surface exposure, flow cytometry; cells stimulated with thapsigargin and PMA;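 active means inhibition above about 55%, limit read from the data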
HKDC1 inh: blocks human hexokinase HKDC1 activity | inhibition, % at 20 µM | Q2TB90 | recombinant HKDC1, G6PDH/diaphorase resazurin coupled fluorescence | 340,000 compounds, 0.16% hits;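 active means inhibition above about 35% when tested at 20 µM, limit read from the data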;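 further: plate controls were DMSO wells with enzyme for no effect and DMSO wells lacking enzyme for full effect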
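Material – in-house recombinant HK5 (HKDC1) enzyme · Quantity – HKDC1 at 5 µg/mL · Buffer or medium – pH 8.0 Tris buffer with 10 mM MgCl2 · Reagent – glucose with 1 mM ATP · Dosing – single 20 µM dose · Times – reaction time 90 min, room temperature, protected from light · Technique – resorufin fluorescence at 613 nm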
PfG6PD inh: PfG6PD (Plasmodium falciparum) enzyme inhibition. inhibition, % at 20 µM. 350,000 compounds, 0.78% hits. PfGluPho enzyme, NADPH resazurin-diaphorase fluorescence;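 active means inhibition reaching at least a set limit at 20 µM in the primary screen, cut at about 59% in these data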;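 further: 0% = DMSO wells with substrate and 100% = DMSO wells lacking glucose-6-phosphate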
Active calls of the source: *; nt = no result shown.

SMILES	ABHD5 PLIN5 PPI	Granule exo inh	HKDC1 inh	PfG6PD inh
CN1C(=O)/C(=C/c2ccc(Cl)s2)C(=O)NC1=S	-6	13	5	63*
CCOC(=O)[C@]12Cc3cc(OC)ccc3[C@H]1N(C)C(=O)c1cc(OC)ccc12	7	-7	nt	nt
CCn1nc(-c2ccccc2)nc2c(=O)n(C)c(=O)nc1-2	-18	52	-83	95*
C[C@@H]1CN([C@H](C)CO)C(=O)c2c(c3ccccc3n2C)-c2ccccc2CO[C@H]1CN(C)Cc1ccc2c(c1)OCCN2C	-2	0	nt	4
COC(=O)C1=C(c2ccc3ccccc3c2)C[C@@H]2CC[C@H]1N2C(=O)NC1CCCCC1	-3	10	0	9
CN1CC[C@@]2(C)c3cc(O)ccc3N(C)C2O1 (some centres undefined)	3	-8	16	64*
CN1C(=O)C(=Cc2ccc(Sc3ccccc3)o2)C(=O)N(C)C1=O	10	49	3	33
COC1C(O)C(C)OC(OC2CCC3(C)C(CCC4C3C(O)CC3(C)C(C5=CC(=O)OC5)CCC43O)C2)C1O (centres undefined)	22*	-4	-2	-13
Cc1ccc(N2C(=O)NC(=O)/C(=C\C=C\c3ccco3)C2=O)cc1C	15	59*	3	37
C=CCN1C(=O)NC(=O)/C(=C/C=C/c2ccccc2)C1=O	3	0	6	12
Cn1cccc1/C=C1\C(=O)NC(=O)N(Cc2ccco2)C1=O	4	-2	10	26
CC12C(C(=O)O)C1(c1ccccc1)C2C(=O)O (centres undefined)	3	8	3	-8
CCN(CC)C(=O)Cn1cc(/C=C2\C(=O)NC(=O)N(c3ccccc3F)C2=O)c2ccccc21	23*	28	4	21
O=C1NC(=O)N(c2ccccc2)C(=O)/C1=C/C=C/c1ccco1	22	19	2	31
Cc1ccc(/C=C2/C(=O)NC(=O)N(CCc3ccc(F)cc3)C2=O)s1	-6	43	11	1
O=C1C=CC(=O)C=C1	-7	5	48*	54
COc1ccc(N2C(=O)CC(=O)NC2=O)cc1	22*	-3	-8	-18
O=c1[nH]c(=S)n(C2CC2)c(O)c1C=Nc1ccc2c(c1)OCO2	4	1	1	16
CCN(CC)S(=O)(=O)c1ccc(N=Cc2c(O)n(-c3ccccc3)c(=O)[nH]c2=O)cc1	9	-5	3	-11
O=C1NC(=O)N(Cc2ccc(F)cc2)C(=O)/C1=C/c1cccs1	1	56*	12	54
CN(C)CCN(CC1CCCN(Cc2ccccc2F)C1)C(=O)Cc1ccccc1F (centres undefined)	12	34	-6	-4
O=C1CCCN1CC#CCN1CCCC1	2	-3	0	-1
CCCC[C@@H](C)C[C@@H](C)C(=O)N(C)[C@@H](CC(C)C)C(=O)N[C@H](C(=O)N(C)[C@H](C(=O)N1C[C@@H](O)C[C@H]1C(=O)N1C(=O)C=C[C@@H]1C)C(C)C)C(C)OC(C)=O (some centres undefined)	43*	6	2	33
CCOC(=O)Cn1cc(C(=O)c2ccccc2)c2ccccc21	0	-7	5	-15
O=C1NC(=O)N(c2cccc(F)c2)C(=O)/C1=C/c1ccc(N2CCOCC2)cc1	13	10	1	-14
SMILES	ABHD5 PLIN5 PPI	Granule exo inh	HKDC1 inh	PfG6PD inh
CCN(CC)c1ccc(/C=N/c2sc3c(c2C#N)C2CCN3CC2)c(O)c1	-6	-4	-2	15
COC1CC2C=C(C)C=CC=CC(=O)NC(c3ccccc3)CC=CCCC(O)CC(=O)C2=C1O (centres undefined)	22*	36	nt	nt
C=C1C[C@]2(O)[C@@]3(C)CCC(=O)C(C)(C)C3=C(O)C(=O)[C@@]2(C)[C@@H]2C(=O)O[C@@](C)(C(=O)OC)C(=O)[C@@]12C	3	0	-3	3
O=C(C1CC(=O)N(C2CCCCCCC2)C1)N1CCC2(CC1)OCCO2 (centres undefined)	2	0	-3	-6
O=P(OCC(F)(F)C(F)F)(N1CCCCC1)N1CCCCC1	2	5	-5	-4
COc1ccc(/C=C2\C(=O)NC(=S)N(C)C2=O)cc1C	-15	-1	36*	4
O=c1[nH]c(O)c(/C=C2/C=CC(c3cc(Cl)ccc3Cl)=N2)c(=O)[nH]1	1	92*	40*	8
COc1ccc(N2C(=O)NC(=O)C(CCc3ccncc3)(CCc3ccncc3)C2=O)cc1	6	-2	2	-22
O=C1NC(=O)C(=Cc2ccc(-c3ccc(Cl)cc3)o2)C(=O)N1	13	-11	26	77*
COc1ccc(-[n+]2c(-c3ccccc3)cc(-c3ccc(C)cc3)cc2-c2ccccc2)cc1	17	74*	-3	-5
CC(C)CCNC(=O)c1c(N)n(Cc2ccc3c(c2)OCO3)c2nc3ccccc3nc12	-13	56*	8	33
CC1(C)CN=C(NCc2ccccc2Cl)S1	2	-3	9	-12
O=C1NC(=O)N(CCc2ccc(F)cc2)C(=O)/C1=C\C=C\c1ccccc1	5	66*	21	3
CC(=O)c1ccc2c(c1)C1C(Cl)C(Sc3ccccc3[N+](=O)[O-])CC1C(c1ccccc1[N+](=O)[O-])N2 (centres undefined)	7	4	16	59*
O=C(O)CCn1cc(C=C2C(=O)NC(=O)NC2=O)c(-c2cc3ccccc3oc2=O)n1	22*	-3	-11	-1
Cc1ccc(/C=C2\C(=O)NC(=O)N(CCc3ccc(F)cc3)C2=O)s1	-3	92*	17	6
Cc1ccc(N2C(=O)NC(=O)/C(=C/c3ccc(OC(=O)c4cccs4)cc3)C2=O)cc1	34*	5	-3	-10
CCCNC(=O)c1c(N)n(Cc2ccc3c(c2)OCO3)c2nc3ccccc3nc12	-17	19	10	13
Cc1ccc(C[n+]2c(-c3ccc(C)cc3)cc(-c3ccc(C)cc3)cc2-c2ccc(C)cc2)cc1	38*	-7	2	14
O=C1NC(=O)C(=Cc2ccco2)C(=O)N1	-16	23	9	10
O=P1(Nc2ccc(F)cc2)COc2ccccc2OC1	4	-2	-2	7
OC(CCNCCc1c[nH]c2ccccc12)C(F)(F)F (centres undefined)	7	0	-4	2
CCOC(=O)C1(CCOc2ccccc2)CCN(Cc2cccc(O)c2)CC1	-3	90*	-3	18
C=C1C(=O)O[C@@H]2C[C@@H](C)[C@@H]3C4OC4C(=O)[C@@]3(C)[C@@H](O)[C@H]12 (some centres undefined)	48*	-3	-1	3
Cc1nn(CCC#N)c2c1P(=S)(N1CCCC1)OC(c1ccc(F)cc1)=N2 (centres undefined)	-3	2	-11	65*
